# According to ChEMBL document CHEMBL1123848, “Role of the (acyloxy)methyl moiety in eliciting the adrenergic beta-blocking activity of 3-(acyloxy)propanolamines” (J Med Chem, 1987):
# Experiments:
# [1] = target: Beta-1 adrenergic receptor (Cavia porcellus) (UniProt B0FL73); experiment: (§1) Antagonist activity against beta-1 adrenergic receptor in isolated guinea pig atria; assay type: functional
# How it was run: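 Atria from adult male guinea pigs (300–350 g), stabilized 45 min in Tyrode solution. Isoprenaline dose-effect curve by single doses, each run to maximal response. Antagonist added at increasing concentrations with 15 min contact per dose; solutions freshly prepared. Percent inhibition of the maximal agonist response measured; pA2 (50% reduction) and pA10 (90%) calculated by the Arunlakshana–Schild method.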
# [2] = target: Beta-1 adrenergic receptor (Cavia porcellus, UniProt B0FL73); experiment: as §1; assay type: functional; settings: read-out: pA2 (converted)
# How it was run: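 Atria from adult male guinea pigs (300–350 g), stabilized 45 min in Tyrode solution. Isoprenaline dose-effect curve by single doses, each run to maximal response. Antagonist added at increasing concentrations with 15 min contact per dose; solutions freshly prepared.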
# [3] = target: Beta-2 adrenergic receptor (Cavia porcellus) (UniProt Q8K4Z4); experiment: (§2) Antagonist activity against beta-2 adrenergic receptor in isolated guinea pig trachea; assay type: functional, tissue-based
# [4] = target: Beta-2 adrenergic receptor (Cavia porcellus, UniProt Q8K4Z4); experiment: as §2; assay type: functional, tissue-based; settings: read-out: pA2 (converted)
# Chain of Beta-2 adrenergic receptor (Q8K4Z4 whole entry): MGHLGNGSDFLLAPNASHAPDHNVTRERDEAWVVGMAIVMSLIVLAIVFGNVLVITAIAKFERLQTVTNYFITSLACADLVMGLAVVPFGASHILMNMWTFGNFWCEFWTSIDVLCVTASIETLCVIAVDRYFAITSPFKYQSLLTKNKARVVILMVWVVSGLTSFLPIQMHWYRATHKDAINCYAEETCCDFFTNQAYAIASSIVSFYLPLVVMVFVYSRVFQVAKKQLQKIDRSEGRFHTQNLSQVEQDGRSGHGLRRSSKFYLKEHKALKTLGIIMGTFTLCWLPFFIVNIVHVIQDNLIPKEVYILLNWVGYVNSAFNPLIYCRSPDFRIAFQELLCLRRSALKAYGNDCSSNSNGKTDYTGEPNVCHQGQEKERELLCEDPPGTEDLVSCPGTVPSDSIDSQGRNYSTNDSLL
# Chain of Beta-2 adrenergic receptor (Cavia porcellus) (Q8K4Z4 whole entry, looked up): as the sequence (Q8K4Z4 whole entry) above
# Chain of Beta-1 adrenergic receptor (Cavia porcellus) (B0FL73 1-467): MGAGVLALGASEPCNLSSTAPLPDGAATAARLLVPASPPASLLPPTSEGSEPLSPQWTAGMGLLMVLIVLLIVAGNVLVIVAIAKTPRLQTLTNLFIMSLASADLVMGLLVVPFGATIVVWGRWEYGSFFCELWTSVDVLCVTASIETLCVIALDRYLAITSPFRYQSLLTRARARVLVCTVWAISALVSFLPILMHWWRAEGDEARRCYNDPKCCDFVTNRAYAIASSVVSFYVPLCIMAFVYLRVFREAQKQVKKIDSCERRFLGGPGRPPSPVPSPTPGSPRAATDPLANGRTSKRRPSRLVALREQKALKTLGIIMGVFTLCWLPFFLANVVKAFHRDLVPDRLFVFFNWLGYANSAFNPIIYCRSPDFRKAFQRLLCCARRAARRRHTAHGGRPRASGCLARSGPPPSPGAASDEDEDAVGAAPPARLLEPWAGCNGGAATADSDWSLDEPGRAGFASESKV
# Chain of Beta-1 adrenergic receptor (B0FL73 whole entry): as the sequence (B0FL73 1-467) above
Compound,pA10 [1],Kb [2],pA10 [3],Kb [4]
CC(C)NCC(O)COC(=O)c1cccs1 (stereo not given),5.11,1.58 µM,5.54,0.468 µM
CC(C)(C)NCC(O)COC(=O)C1CCCCC1 (stereo not given),4.22,7.94 µM,4.71,2.51 µM
CC(C)NCC(O)COC(=O)C1CCCCC1 (stereo not given),4.2,12.3 µM,4.62,2.29 µM
COc1ccc(OC)c(C(O)C(C)NC(C)(C)C)c1 (stereo not given),3.98,,5.96,
CC(C)NCC(O)COC(=O)c1ccc2c(c1)OCO2 (stereo not given),,0.126 µM,,
CC(C)NCC(O)COC(=O)Cc1cccs1 (stereo not given),4.28,11 µM,4.35,10 µM

# Further lines, results first:
pA10 [1],Kb [2],pA10 [3],Kb [4],Compound
3.9,26.9 µM,4.52,4.27 µM,CC(C)NCC(O)COC(=O)C(C)C (stereo not given)
3.74,28.2 µM,3.79,26.3 µM,CCC(=O)OCC(O)CNC(C)(C)C (stereo not given)
4.1,11.5 µM,3.94,28.8 µM,CC(C)C(=O)OCC(O)CNC(C)(C)C (stereo not given)
5.42,0.457 µM,6.82,0.0191 µM,CC(C)(C)NCC(O)COC(=O)c1cccs1 (stereo not given)
